Results reported in ChEMBL document CHEMBL3259690, “Synthesis, structure-activity relationships, and biological studies of chromenochalcones as potential antileishmanial agents” (J Med Chem, 2014).
Activity calls are given as the source filed them. The rule behind the calls is not given here.

Legend:
[1] = Cytotoxicity against African green monkey Vero cells after 72 hrs by MTT assay; type: cell-based; conditions: chlorocebus sabaeus
Method in brief: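 Vero cells at 1 × 10⁵/mL exposed to seven concentrations from 400 μM at 37 °C, 5% CO₂, for 72 h. MTT (5 mg/mL) added for 2 h at 37 °C, formazan dissolved in DMSO, absorbance read at 544 nm. CC₅₀ estimated by the Huber and Koella method; at least duplicate measurements.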

[2] = Selectivity index, ratio of CC50 for African green monkey Vero cells to IC50 for Leishmania donovani MHOM/IN/80/Dd8 intracellular amastigote form expressing luciferase gene infected in mouse J774A1 cells; type: functional, J774.A1
Method in brief: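 Ratio of CC₅₀ in Vero cells (72 h MTT) to IC₅₀ against luciferase-expressing amastigotes in J774A.1 macrophages (72 h luminescence).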

Leishmania donovani [3] = assay: Antileishmanial activity against Leishmania donovani MHOM/IN/80/Dd8 amastigotes infected in syrian golden hamster assessed as decrease in parasite count in spleen at 50 mg/kg/day, po for 5 days measured on day 7 after last dose administration by giemsa staining; type: functional; conditions: MHOM/IN/80/Dd8, Spleen
Method in brief: (§1)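 Golden hamsters of either sex infected intracardially with 1 × 10⁷ L. donovani Dd8 amastigotes. After 15−20 days, pretreatment spleen biopsy; animals with +1 grade infection (5−10 amastigotes/100 spleen cell nuclei) used, 5−6 per compound. Aqueous suspensions dosed IP or PO for 5−10 consecutive days starting 2 days after biopsy. Splenic biopsies on day 7 and 28 after last dose, Giemsa counts; PI = 100 − [(ANAT×100)/(INAT×TIUC)].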

Leishmania donovani [4] = assay: Antileishmanial activity against Leishmania donovani MHOM/IN/80/Dd8 amastigotes infected in syrian golden hamster assessed as decrease in parasite count in spleen at 50 mg/kg/day, po for 5 days measured on day 28 after last dose administration by giemsa staining; type: functional; conditions: MHOM/IN/80/Dd8, Spleen; method in brief: as §1
Leishmania donovani [5] = assay: Induction of early apoptosis in Leishmania donovani MHOM/IN/80/Dd8 promastigotes at 0.78 uM after 6 hrs by Annexin V-FITC/propidium iodide staining based flow cytometry (reference value: 13.70%); type: functional
Leishmania donovani [6] = assay: Induction of early apoptosis in Leishmania donovani MHOM/IN/80/Dd8 promastigotes at 0.78 uM after 24 hrs by Annexin V-FITC/propidium iodide staining based flow cytometry (reference value: 13.70%); type: functional
Leishmania donovani [7] = assay: Induction of early apoptosis in Leishmania donovani MHOM/IN/80/Dd8 promastigotes at 0.78 uM after 48 hrs by Annexin V-FITC/propidium iodide staining based flow cytometry (reference value: 13.70%); type: functional
Leishmania donovani [8] = assay: Induction of apoptosis in Leishmania donovani MHOM/IN/80/Dd8 promastigotes assessed as drop in mitochondrial membrane potential at 0.78 uM after 6 hrs by JC-1 dye based flow cytometry (reference value: 5.87%); type: functional
Leishmania donovani [9] = assay: Induction of apoptosis in Leishmania donovani MHOM/IN/80/Dd8 promastigotes assessed as drop in mitochondrial membrane potential at 0.78 uM after 12 hrs by JC-1 dye based flow cytometry (reference value: 5.87%); type: functional
Leishmania donovani [10] = assay: Induction of apoptosis in Leishmania donovani MHOM/IN/80/Dd8 promastigotes assessed as drop in mitochondrial membrane potential at 0.78 uM after 24 hrs by JC-1 dye based flow cytometry (reference value: 5.87%); type: functional
Leishmania donovani [11] = assay: Induction of apoptosis in Leishmania donovani MHOM/IN/80/Dd8 promastigotes assessed as drop in mitochondrial membrane potential at 0.78 uM after 48 hrs by JC-1 dye based flow cytometry (reference value: 5.87%); type: functional
J774.A1 [12] = assay: Increase in IL-12 production in mouse J774A1 cells infected with Leishmania donovani at IC50 concentration after 24 hrs by sandwich ELISA relative to control; type: functional
Method in brief: (§2)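 J774A.1 macrophages (1 × 10⁶) infected with Leishmania at 1:10, treated in 6-well plates at the compound's IC₅₀ concentration, 37 °C, CO₂. Supernatants from normal, infected-untreated and infected-treated cells collected after 24 h. IL-12, TNF-α, IL-10 and TGF-β measured by sandwich ELISA at 450 nm, in pg/mL. Two independent experiments in duplicate, mean ± SD; Student's t test against infected control.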

J774.A1 [13] = assay: Decrease in IL-10 production in mouse J774A1 cells infected with Leishmania donovani at IC50 concentration after 24 hrs by sandwich ELISA relative to control; type: functional; method in brief: as §2
[14] = Stability of the compound in simulated gastric fluid at 10 uM by HPLC-UV analysis; type: physicochemical; conditions: simulated gi fluid
Method in brief: (§3)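 Simulated gastric and intestinal fluids made to USP specifications. Compound at 10 μM incubated in SGF sampled at 0, 15, 30 and 60 min, and in SIF at 0, 30, 60, 90 and 120 min. Mean ± SEM.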

[15] = Stability of the compound in simulated intestinal fluid assessed as compound degradation at 10 uM by HPLC-UV analysis; type: physicochemical; conditions: read-out: Drug degradation; method in brief: as §3
[16] = Half life in syrian golden hamster liver S9 fraction at 10 uM in presence of NADPH; type: ADME, subcellular, Mesocricetus auratus
Method in brief: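 Hamster liver S9 (2 mg/mL protein), 50 mM Tris, 20 mM MgCl₂, 2 mM NADPH preincubated 10 min, then compound added at 10 μM final (1% organic) at 37 °C in triplicate. Sampled 0−60 min; no-NADPH control sampled at 0, 15, 30 and 60 min. Quenched with ice-cold methanol, extracted by LLE. Data as % parent remaining versus 0 min; testosterone as positive control.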

[17] = Tmax in Syrian golden hamster at 100 mg/kg, po administered via gavage as single dose by HPLC-UV analysis; type: ADME, organism-based, Mesocricetus auratus; design: dose 100 mg/kg, route oral; conditions: in vivo
Method in brief: (§4)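 Male Syrian golden hamsters (100 ± 15 g) given a single oral dose of 100 mg/kg. Plasma stored at −70 °C and assayed by HPLC-UV. Concentration–time profiles analysed non-compartmentally; values mean ± SD.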

[18] = Cmax in Syrian golden hamster at 100 mg/kg, po administered via gavage as single dose by HPLC-UV analysis; type: ADME, organism-based, Mesocricetus auratus; design: dose 100 mg/kg, route oral; conditions: in vivo; method in brief: as §4
[19] = AUC (0 to infinity) in Syrian golden hamster at 100 mg/kg, po administered via gavage as single dose by HPLC-UV analysis; type: ADME, organism-based, Mesocricetus auratus; design: time infinity, dose 100 mg/kg, route oral; conditions: plasma
[20] = Apparent oral volume of distribution in Syrian golden hamster at 100 mg/kg, po administered via gavage as single dose by HPLC-UV analysis; type: ADME, organism-based, Mesocricetus auratus; design: dose 100 mg/kg, route oral; conditions: in vivo; method in brief: as §4
Syrian golden hamster = assay: Toxicity in Syrian golden hamster at 100 mg/kg, po administered via gavage as single dose; type: organism-based, Mesocricetus auratus; design: dose 100 mg/kg, route oral; conditions: in vivo
Leishmania donovani [21] = assay: Induction of necrosis in Leishmania donovani MHOM/IN/80/Dd8 promastigotes at 0.78 uM after 72 hrs by Annexin V-FITC/propidium iodide staining based flow cytometry; type: functional, organism-based
Leishmania donovani [22] = assay: Antileishmanial activity against extracellular promastigote form of Leishmania donovani MHOM/IN/80/Dd8 expressing firefly luciferase gene assessed as inhibition of parasitic multiplication at 25 uM after 96 hrs by luminescence analysis; type: functional; conditions: MHOM/IN/80/Dd8, 96 h
Method in brief: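 Late-log luciferase-expressing Dd8 promastigotes, 5 × 10⁵/mL in complete M-199, incubated with compound at 24 °C for 96 h. Aliquot mixed with Steady Glo and luminescence read as RLU. Inhibition of multiplication taken from luciferase signal of treated versus untreated parasites.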

In the case of `CC(C)=CCCC1(C)C=Cc2c(ccc(C(=O)/C=C/c3cccnc3)c2O)O1` (stereo not drawn), the CC50 at 72 h [1] is reported as 40.7 µM, the “Ratio CC50/IC50” value [2] is reported as 7.5 and the inhibition in vivo at 50 mg/kg/day (Leishmania donovani [3]) is reported as 49%. For the same molecule, the inhibition in vivo at 50 mg/kg/day (Leishmania donovani [4]) was 55.4%, the Activity (Leishmania donovani [5]) was 27.04% and the Activity (Leishmania donovani [6]) was 30.79%. The Activity (Leishmania donovani [7]) was 37.62%, the Activity (Leishmania donovani [8]) was 10.47% and the Activity (Leishmania donovani [9]) was 17.46%. The Activity (Leishmania donovani [10]) was 31.88%, the Activity (Leishmania donovani [11]) was 61.67% and the “fold change (FC)” value (J774.A1 [12]) was 16. For the same molecule, the “fold change (FC)” value (J774.A1 [13]) was 7.11, the Stability [14] was “Stable” and the degraded at 10 µM [15] was 30%. For the same molecule, the half-life at 10 µM [16] was 37.8 min, the Tmax [17] was 37.5 min and the Cmax [18] was 820 ng/mL. For the same molecule, the AUC(0-inf) [19] was 3700 ng·h/mL, the Vd/F [20] was 392 L/kg and the Activity (Syrian golden hamster) was “Non-toxic”. For the same molecule, the Activity (Leishmania donovani [21]) was “inactive” and the inhibition at 25 µM (Leishmania donovani [22]) was 99.8%.
